Test results as given in ChEMBL document CHEMBL3871273, “p-Terphenyl Derivatives from the Endolichenic Fungus Floricola striata” (2016).
≈ marks a conversion by molar mass, not a printed value. Calls of active or inactive are those of the source. No cut-off for these calls is given here.

Experiments:
Assay type in all cases: functional
Candida albicans [1] = experiment: Antifungal activity against Candida albicans SC5314 after 48 hrs by broth microdilution method; conditions: SC5314, 48 h
Procedure, shortened: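 C. albicans SC5314 grown overnight, then set at (2−5) × 10^3 cells/mL in RPMI 1640. Compounds added at final 2 to 128 μg/mL, 35 °C for 48 h, following CLSI M27A3. OD600 read on a plate reader. MIC taken as the concentration giving 80% growth reduction.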

Candida albicans [2] = experiment: Induction of disruption of plasma membrane integrity in Candida albicans assessed as increase in fluorescence intensity after 3 hrs by propidium iodide-staining based FACS analysis
Procedure, shortened: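 Log-phase C. albicans harvested and suspended in RPMI 1640, then treated 3 h at 30 °C (amphotericin B 8 μg/mL as positive control). Stained with 5 μM propidium iodide for 30 min at room temperature. Cell fluorescence measured by flow cytometry.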

Candida albicans [3] = experiment: Fungicidal activity against Candida albicans SC5314 at 16 ug/ml up to 12 hrs by YPD-based colony counting method
Procedure, shortened: (§1)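 Overnight SC5314 cells washed and resuspended at 1 × 10^6 cells/mL in MOPS-buffered RPMI 1640. Compound added at final 8, 16 and 32 μg/mL, shaken at 30 °C. Aliquots taken at 0, 0.5, 1, 2, 3, 4, 5, 6, 7, 8 and 12 h, washed, diluted and plated on YPD agar for viable colony counts. Means ± SD.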

Candida albicans [4] = experiment: Induction of disruption of plasma membrane integrity in Candida albicans assessed as decrease in fluorescence intensity after 3 hrs by DPH-staining based spectrofluorophotometric analysis
Procedure, shortened: (§2)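 Cells at 1 × 10^6/mL in YPD treated 3 h (0, 4, 8, 16, 32 μg/mL; amphotericin B 8 μg/mL as positive control). Fixed in 0.37% formaldehyde 30 min, washed in PBS, freeze-thawed in liquid nitrogen. Stained with 1 μM DPH 45 min at 30 °C, washed. Fluorescence read at ex 350/em 450 nm and expressed as relative fluorescence. Means ± SD.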

Candida albicans [5] = experiment: Fungicidal activity against Candida albicans SC5314 at 32 ug/ml up to 2 hrs by YPD-based colony counting method; procedure, shortened: as §1
Candida albicans [6] = experiment: Induction of disruption of plasma membrane integrity in Candida albicans assessed as decrease in fluorescence intensity at 8 ug/ml after 3 hrs by DPH-staining based spectrofluorophotometric analysis; procedure, shortened: as §2

Structure (SMILES) | MIC80 (Candida albicans [1]) [µg/mL] | also measured
COC1=C(c2ccccc2O)C(=O)C=C(c2ccccc2)C1=O | 8 (≈ 26.1 µM) | Activity (Candida albicans [2]): Dose-dependent effect; Activity (Candida albicans [3]): 99.8%; Activity (Candida albicans [4]): Dose-dependent effect; Activity (Candida albicans [5]): Active
O=C1C=C(c2ccccc2)C(=O)C2=C1c1ccccc1CO2 | > 128 | –
COc1c(O)c(-c2ccccc2)cc(O)c1-c1ccccc1 | > 128 | –
Oc1cc(-c2ccccc2)c(O)c2c1-c1ccccc1CO2 | > 128 | –
COC1=C(c2ccccc2)C(=O)c2oc3ccccc3c2C1=O | > 128 | –
COC1(OC)C2C(=O)C=C(c3ccccc3)C1(O)Oc1ccc(O)cc12 (stereo not drawn) | > 128 | –
COc1c(O)c(-c2ccccc2)cc(O)c1-c1cc(O)ccc1O | 64 (≈ 197 µM) | –
COC12Oc3ccc(O)cc3C1(O)C(=O)C=C(c1ccccc1)C2=O (stereo not drawn) | > 128 | –
COC1=C(c2ccccc2)C(=O)C=C(c2ccccc2)C1=O [BETULINAN C] | > 128 | –
COC1=C(c2ccc(O)cc2)C(=O)C=C(c2ccccc2)C1=O | 8 (≈ 26.1 µM) | –
C[C@@H]1[C@H](O)[C@@H](C)/C=C/C=C/C=C/C=C/C=C/C=C/C=C/[C@H](O[C@@H]2O[C@H](C)[C@@H](O)[C@H](N)[C@@H]2O)C[C@@H]2O[C@](O)(C[C@@H](O)C[C@@H](O)[C@H](O)CC[C@@H](O)C[C@@H](O)CC(=O)O[C@H]1C)C[C@H](O)[C@H]2C(=O)O | – | Activity (Candida albicans [6]): Active
COC1=C(c2ccccc2)C(=O)C2=C(C1=O)c1ccccc1CO2 [BETULINAN B] | > 128 | –
COC1=C(c2cc(O)ccc2O)C(=O)C=C(c2ccccc2)C1=O | 64 (≈ 199 µM) | –
COc1c(O)c(-c2ccccc2)cc(O)c1-c1ccc(O)cc1 | 16 (≈ 51.9 µM) | –
